IC50, Activity and inhibition data for twelve molecules are collected here from ChEMBL document CHEMBL3808312, “Bioactive Constituents of Glycyrrhiza uralensis (Licorice): Discovery of the Effective Components of a Traditional Herbal Medicine” (J Nat Prod, 2016).

The subject of test [1] is Influenza A virus. The test is described as follows: Antiviral activity against Influenza A virus A/WSN/33(H1N1) infected in dog MDCK cells preincubated with virus for 15 mins followed by cells addition measured at 36 hrs post infection. The class given is functional, organism-based. The note with it: A/WSN/1933(H1N1).
Test [2] has as its system Influenza A virus. Put plainly: Antiviral activity against Influenza A virus A/WSN/33(H1N1) infected in MDCK cells at 100 uM preincubated with virus for 15 mins followed by cells addition measured at 36 hrs post infection. The class given is functional, A/WSN/1933(H1N1). The essentials:
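MDCK canine kidney cells grown in DMEM and infected with influenza A/WSN/33 (H1N1). Compounds screened at 100 μM. Oseltamivir phosphate served as the positive control.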

Molecule `C[C@@H]1[C@@H](O[C@@H]2O[C@H](C(=O)O)[C@@H](O)[C@H](O)[C@H]2O[C@@H]2O[C@H](C(=O)O)[C@@H](O)[C@H](O)[C@H]2O)CC[C@]2(C)[C@H]3CC=C4[C@H]5C[C@@](C)(C(=O)O)CC[C@]5(C)CC[C@@]4(C)[C@]3(C)CC[C@@H]12` gave an IC50 in the test on Influenza A virus [1] of 39.6 µM. In addition, in the test with Influenza A virus [2], the Activity came out at 47%. For `CC(=O)O[C@@H]1C[C@](C)(C(=O)O)C[C@@H]2C3=CC(=O)[C@@H]4[C@@]5(C)CC[C@H](O[C@@H]6O[C@H](C(=O)O)[C@@H](O)[C@H](O)[C@H]6O[C@@H]6O[C@H](C(=O)O)[C@@H](O)[C@H](O)[C@H]6O)[C@](C)(CO)[C@@H]5CC[C@@]4(C)[C@]3(C)CC[C@]21C`, in that order: 39.6 µM and 47%. Take `CC(=O)O[C@@H]1C[C@](C)(C(=O)O)C[C@@H]2C3=CC(=O)[C@@H]4[C@@]5(C)CC[C@H](O[C@H]6O[C@@H](C(=O)O)[C@H](O)[C@@H](O)[C@@H]6O[C@H]6O[C@@H](C(=O)O)[C@H](O)[C@@H](O)[C@@H]6O)C(C)(C)[C@@H]5CC[C@@]4(C)[C@]3(C)CC[C@]21C`: in the test with Influenza A virus [1], half-maximal inhibition (IC50) was put at 39.6 µM. For the same molecule, the Activity in the test on Influenza A virus [2] turned out to be 47%.

In the test on Influenza A virus [1], `CC1(C)[C@H]2CC[C@@]3(C)[C@@H](C(=O)C=C4[C@@H]5C[C@]6(C)C[C@@H](COC6=O)[C@@]5(C)CC[C@@]43C)[C@]2(C)CC[C@H]1O[C@H]1O[C@@H](C(=O)O)[C@H](O)[C@@H](O)[C@@H]1O[C@@H]1O[C@H](C(=O)O)[C@H](O)[C@H](O)[C@H]1O` displayed a half-inhibitory concentration (IC50) of 39.6 µM. This molecule also gave an Activity in the test with Influenza A virus [2] of 47%.

In the test with Influenza A virus [2] (Influenza A virus, A/WSN/1933(H1N1), MDCK), `CC(C)=CCc1c(O)cc(O)c2c(=O)c(-c3ccc(O)c(O)c3)coc12` [GANCAONIN L] showed an inhibition at 100 µM of over 30%. For the molecule `CC1(C)[C@@H](O[C@@H]2O[C@H](C(=O)O)[C@@H](O)[C@H](O)[C@H]2O[C@@H]2O[C@H](C(=O)O)[C@@H](O)[C@H](O)[C@H]2O)CC[C@]2(C)C3=CC=C4[C@H]5C[C@@](C)(C(=O)O)CC[C@]5(C)CC[C@@]4(C)[C@]3(C)CC[C@@H]12`, in the test with Influenza A virus [1], it took 39.6 µM to reach half-maximal inhibition (IC50). Moreover, the Activity in the test with Influenza A virus [2] came to 47%. In the test with Influenza A virus [1], `CC1(C)[C@@H](O[C@@H]2O[C@H](C(=O)O)[C@@H](O)[C@H](O)[C@H]2O[C@@H]2O[C@H](C(=O)O)[C@@H](O)[C@H](O)[C@H]2O)CC[C@]2(C)[C@H]3C(=O)C=C4[C@H]5C[C@@](C)(C=O)CC[C@]5(C)CC[C@@]4(C)[C@]3(C)CC[C@@H]12` had a 50% inhibitory concentration (IC50) of 39.6 µM. The same molecule displayed an Activity in the test with Influenza A virus [2] of 47%. Molecule `C[C@]1(C(=O)O)CC[C@@]2(C)CC[C@@]3(C)C(=CC(=O)[C@H]4[C@]5(C)CC[C@@H](O[C@H]6O[C@@H](C(=O)O)[C@H](O)[C@@H](O)[C@@H]6O[C@H]6O[C@@H](C(=O)O)[C@H](O)[C@@H](O)[C@@H]6O)[C@@](C)(CO)[C@H]5CC[C@@]43C)[C@@H]2C1` came in with a half-maximal inhibitory concentration (IC50) with Influenza A virus [1] of 39.6 µM. In the test with Influenza A virus [2], this molecule had an Activity of 47%. Regarding `CC1(C)[C@@H](O[C@@H]2O[C@H](C(=O)O)[C@@H](O)[C@H](O)[C@H]2O[C@@H]2O[C@H](C(=O)O)[C@@H](O)[C@H](O)[C@H]2O)CC[C@]2(C)[C@H]3C=CC4=C5C[C@@](C)(C(=O)O)CC[C@]5(C)CC[C@@]4(C)[C@]3(C)CC[C@@H]12`, it took 39.6 µM to reach half-maximal inhibition with Influenza A virus [1] (IC50). For the same molecule, the Activity in the test with Influenza A virus [2] is reported as 47%. For `CC(=O)O[C@H]1C[C@@](C)(C(=O)O)C[C@H]2C3=CC(=O)[C@H]4[C@]5(C)CC[C@@H](O[C@@H]6O[C@H](C(=O)O)[C@@H](O)[C@H](O)[C@H]6O[C@H]6OC[C@H](O)[C@@H](O)[C@@H]6O[C@H]6O[C@H](C)[C@@H](O)[C@H](O)[C@@H]6O)C(C)(C)[C@H]5CC[C@]4(C)[C@@]3(C)CC[C@]12C` the same measures were 39.6 µM and 47%. For `CCOC(=O)C1=C[C@@H](OC(CC)CC)[C@H](NC(C)=O)[C@@H](N)C1` [OSELTAMIVIR PHOSPHATE], in the test on Influenza A virus [1], the IC50 worked out at 45.6 µM. For `CC(C)(O)CCc1c(O)cc2occ(-c3ccc(O)c(O)c3)c(=O)c2c1O`, the Activity with Influenza A virus [2] was over 30%.
